Experiments:
[1] = In vitro blood/plasma partitioning; format: in vitro ADME; details: monkey, whole blood
Outline: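 Test compound was added to rat, monkey or human whole blood and incubated, then centrifuged to obtain plasma. The plasma concentration was measured by LC-MS. It was compared with the concentration in directly spiked plasma of the same species.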

UGT1A3 = target: T1, UGT1A3 (Homo sapiens, UniProt P35503); assay: Phase 2 enzyme inhibition; format: in vitro ADME
T1 sequence (P35503 29-534): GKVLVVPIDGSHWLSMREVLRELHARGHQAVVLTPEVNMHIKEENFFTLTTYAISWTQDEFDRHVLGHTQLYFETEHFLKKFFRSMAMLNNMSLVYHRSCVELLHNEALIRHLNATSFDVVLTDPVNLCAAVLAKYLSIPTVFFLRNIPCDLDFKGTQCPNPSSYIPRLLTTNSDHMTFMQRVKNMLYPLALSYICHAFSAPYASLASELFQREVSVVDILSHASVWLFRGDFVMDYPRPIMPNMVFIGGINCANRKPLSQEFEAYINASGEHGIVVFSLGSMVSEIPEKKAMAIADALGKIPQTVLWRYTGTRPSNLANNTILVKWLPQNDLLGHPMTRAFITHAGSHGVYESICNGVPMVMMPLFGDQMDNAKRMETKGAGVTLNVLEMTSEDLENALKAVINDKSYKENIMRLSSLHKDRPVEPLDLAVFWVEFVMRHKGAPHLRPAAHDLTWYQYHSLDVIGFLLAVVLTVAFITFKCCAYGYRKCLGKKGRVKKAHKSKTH

[2] = [14C] metabolism and excretion study in cynomolgus monkeys; format: in vivo, cynomolgus monkey; details: for whole blood‐to‐plasma ratio of total radioactivity: based on AUC0‐last; for recovery of radioactivity: by 168 h postdose
Outline: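 Male and female cynomolgus monkeys received one oral-gavage dose of 80 mg/kg (2 MBq/kg) [14C]-labelled test compound. Blood, urine and faeces were collected at set times up to 168 h for total radioactivity. Metabolites were profiled by high-resolution LC-MS with online fraction collection and offline counting. The blood:plasma ratio was based on AUC0-last.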

CYP2B6 [3] = target: T2, CYP2B6 (Homo sapiens, UniProt P20813); format: in vitro ADME
T2 sequence (P20813 1-491): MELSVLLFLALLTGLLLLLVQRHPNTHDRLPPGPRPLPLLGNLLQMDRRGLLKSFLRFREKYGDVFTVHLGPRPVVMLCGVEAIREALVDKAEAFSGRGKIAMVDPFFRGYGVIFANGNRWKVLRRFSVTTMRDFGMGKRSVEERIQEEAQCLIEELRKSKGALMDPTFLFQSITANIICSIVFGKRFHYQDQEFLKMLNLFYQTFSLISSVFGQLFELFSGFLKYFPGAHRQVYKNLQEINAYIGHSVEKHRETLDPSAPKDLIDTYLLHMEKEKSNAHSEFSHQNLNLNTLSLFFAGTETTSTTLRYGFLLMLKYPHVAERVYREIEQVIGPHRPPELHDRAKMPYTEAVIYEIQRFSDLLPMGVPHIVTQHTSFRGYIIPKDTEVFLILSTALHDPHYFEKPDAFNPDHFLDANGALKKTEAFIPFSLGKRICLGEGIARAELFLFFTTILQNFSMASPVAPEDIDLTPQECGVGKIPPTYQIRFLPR

[4] = Clinical safety in phase 1 studies; format: in vivo, human
Outline: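 Healthy adult subjects in phase 1 studies received oral single doses, or once-daily doses for up to 14 days, with placebo controls in some parts. They were housed in the clinical pharmacology unit from at least the day before dosing until ≥24 h after the last dose. Treatment-emergent adverse events were recorded and graded for intensity.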

BCRP = target: T3, BCRP (Homo sapiens, UniProt Q9UNQ0); assay: Transporter substrate assessment; format: in vitro ADME
T3 sequence (Q9UNQ0 1-655): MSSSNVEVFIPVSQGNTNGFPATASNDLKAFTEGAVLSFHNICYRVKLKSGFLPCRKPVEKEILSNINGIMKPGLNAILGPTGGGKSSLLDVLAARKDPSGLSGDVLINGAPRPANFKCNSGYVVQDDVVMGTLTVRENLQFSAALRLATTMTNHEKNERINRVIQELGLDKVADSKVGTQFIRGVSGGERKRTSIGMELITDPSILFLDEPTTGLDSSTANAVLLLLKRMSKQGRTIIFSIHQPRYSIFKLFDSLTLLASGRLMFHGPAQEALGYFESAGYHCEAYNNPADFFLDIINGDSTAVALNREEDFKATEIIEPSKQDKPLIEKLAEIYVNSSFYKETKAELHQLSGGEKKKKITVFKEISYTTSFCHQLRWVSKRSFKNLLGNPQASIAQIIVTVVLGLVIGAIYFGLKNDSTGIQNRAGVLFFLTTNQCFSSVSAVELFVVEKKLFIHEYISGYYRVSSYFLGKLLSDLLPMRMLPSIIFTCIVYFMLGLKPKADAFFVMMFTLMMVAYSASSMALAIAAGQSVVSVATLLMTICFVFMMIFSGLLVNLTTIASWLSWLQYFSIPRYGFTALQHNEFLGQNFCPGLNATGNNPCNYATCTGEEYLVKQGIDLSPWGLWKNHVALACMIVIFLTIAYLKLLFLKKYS

UGT1A1 = target: T4, UGT1A1 (Homo sapiens, UniProt P22309); assay: Phase 2 enzyme substrate assessment; format: in vitro ADME
T4 sequence (P22309 26-533): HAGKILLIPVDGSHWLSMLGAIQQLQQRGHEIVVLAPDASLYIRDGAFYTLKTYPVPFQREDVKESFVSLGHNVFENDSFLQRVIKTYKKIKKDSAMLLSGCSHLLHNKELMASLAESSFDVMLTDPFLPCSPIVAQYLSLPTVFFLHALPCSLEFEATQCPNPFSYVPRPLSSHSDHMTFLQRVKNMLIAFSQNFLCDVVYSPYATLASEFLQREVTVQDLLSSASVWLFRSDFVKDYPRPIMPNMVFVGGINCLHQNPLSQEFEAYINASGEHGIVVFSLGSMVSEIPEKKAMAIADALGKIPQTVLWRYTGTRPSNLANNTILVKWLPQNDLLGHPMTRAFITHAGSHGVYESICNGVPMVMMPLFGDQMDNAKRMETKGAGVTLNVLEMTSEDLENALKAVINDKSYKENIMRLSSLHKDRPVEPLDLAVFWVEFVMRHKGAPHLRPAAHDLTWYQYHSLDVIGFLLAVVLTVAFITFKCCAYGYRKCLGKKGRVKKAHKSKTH

CYP2B6 [5] = format: in vitro ADME, human; details: up to 10 µM, three donors
[6] = repeated once‐daily dosing for up to 14 days
[7] = single‐dose studies, healthy subjects

O=c1[nH]c(=O)c(Cc2cccc(C(F)(F)F)c2)c([C@H]2CC[C@H](c3ccccc3)CC2)[nH]1 [miricorilant]
blood plasma ratio [1]: 0.83
inhibition of UGT1A3 (UGT1A3): did not inhibit
elimination in urine ([2]; female monkeys): 0.74 ± 0.11%
fecal elimination ([2]; female monkeys): 78.51 ± 8.77%
time at which plasma radioactivity was below the limit of detection ([2]; female monkeys): 96 h
whole blood‐to‐plasma ratio of total radioactivity ([2]; female monkeys): 0.66
recovery of radioactivity ([2]; female monkeys): 88.08 ± 4.03%
elimination in urine ([2]; male monkeys): 0.96 ± 0.08%
fecal elimination ([2]; male monkeys): 72.2 ± 11.20%
time at which plasma radioactivity was below the limit of detection ([2]; male monkeys): 144 h
whole blood‐to‐plasma ratio of total radioactivity ([2]; male monkeys): 0.75
recovery of radioactivity ([2]; male monkeys): 80.88 ± 11.60%
inhibition of CYP2B6 (CYP2B6 [3]): No inhibition
overall safety and tolerability ([4]; phase 1 studies): safe and well‐tolerated
intensity of TEAEs [4, 6]: mild or moderate
most commonly reported TEAE [4, 6]: headache
deaths or serious adverse events ([4]; repeated‐dose studies): no deaths or treatment‐emergent serious adverse events
discontinuation due to TEAEs [4, 7]: No subjects
intensity of TEAEs [4, 7]: mild or moderate
most commonly reported TEAE [4, 7]: headache
Substrate of BCRP (BCRP): not a substrate
Substrate of UGT1A1 (UGT1A1): not a substrate
induction of CYP2B6 (CYP2B6 [5]): no induction
